Tested on: HEK-293T
Experiment: Multiplex assay against HEK293T;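 on Population Tubulin-Different-Phenotype (%): share of the cells with healthy nuclei that show this phenotype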
Format: toxicity, cell-based
Conditions: human
Method in brief: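 With compound added, live cells were imaged on a CQ1 microscope at 37°C and 5% CO2; staining with Hoechst33342, BioTracker Green Microtubule Cytoskeleton Dye, MitoTracker Red and Annexin V Alexa Fluor 680 had been done at seeding. The CellPathfinder machine-learning gating scheme split cells into Hoechst high-intensity objects or normal cells, normal cells into healthy, pyknosed or fragmented nuclei, and pyknosed cells into mitotic or apoptotic. The tubulin, mitochondrial-mass and membrane-permeability phenotypes are per cents of healthy-nucleus cells.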

[1] = 12 h, 1 µM, compound concentration 1 uM, replicate 1
[2] = 12 h, 1 µM, compound concentration 1 uM, replicate 2
[3] = 12 h, 10 µM, compound concentration 10 uM, replicate 1
[4] = 12 h, 10 µM, compound concentration 10 uM, replicate 2
[5] = 24 h, 1 µM, compound concentration 1 uM, replicate 1
[6] = 24 h, 1 µM, compound concentration 1 uM, replicate 2
[7] = 24 h, 10 µM, compound concentration 10 uM, replicate 1
[8] = 24 h, 10 µM, compound concentration 10 uM, replicate 2
[9] = 48 h, 1 µM, compound concentration 1 uM, replicate 1
[10] = 48 h, 1 µM, compound concentration 1 uM, replicate 2
[11] = 48 h, 10 µM, compound concentration 10 uM, replicate 1
[12] = 48 h, 10 µM, compound concentration 10 uM, replicate 2

For `CC(C)NC(=O)N1CC[C@H](NC2=Nc3cc(F)ccc3N(CC(F)F)c3ccc(Cl)cc32)C1`, which “Population Apoptotic (%)” value [1] is on record?
The value was 42%.

What about the “Population Fragmented Nuclei (%)” value [1] of the same molecule?
Its value is 19%.

And the “Population Healthy Nuclei (%)” value [1]?
Its value is 34%.

What about the “Population Hoechst High Intensity Objects (%)” value [1] of the same molecule?
The value was 18%.

And the “Population Membrane Permeable-Phenotype (%)” value [1]?
Its value is 4%.

And the “Population Mitochondria Different-Phenotype (%)” value [1]?
The value was 78%.

And the “Population Mitotic Cells (%)” value [1]?
The value was 57%.

And the “Population Normal (%)” value [1]?
Its value is 81%.

And the “Population Pyknosed Nuclei (%)” value [1]?
The value was 46%.

And the “Population Tubulin-Different-Phenotype (%)” value [1]?
The value was 34%.

And the “Total Cell Count” value [1]?
Its value is 170.

What about the “Population Apoptotic (%)” value [2] of the same molecule?
The value was 8%.

And the “Population Fragmented Nuclei (%)” value [2]?
The value was 4%.

What about the “Population Healthy Nuclei (%)” value [2] of the same molecule?
The value was 47%.

And the “Population Hoechst High Intensity Objects (%)” value [2]?
The value was 3%.

And the “Population Membrane Permeable-Phenotype (%)” value [2]?
Its value is 13%.

What about the “Population Mitochondria Different-Phenotype (%)” value [2] of the same molecule?
The value was 24%.

What about the “Population Mitotic Cells (%)” value [2] of the same molecule?
The value was 91%.

And the “Population Normal (%)” value [2]?
The value was 96%.

And the “Population Pyknosed Nuclei (%)” value [2]?
Its value is 47%.

What about the “Population Tubulin-Different-Phenotype (%)” value [2] of the same molecule?
The value was 25%.

And the “Total Cell Count” value [2]?
Its value is 304.

What about the “Population Apoptotic (%)” value [3] of the same molecule?
Its value is 53%.

And the “Population Fragmented Nuclei (%)” value [3]?
The value was 24%.

And the “Population Healthy Nuclei (%)” value [3]?
Its value is 38%.

What about the “Population Hoechst High Intensity Objects (%)” value [3] of the same molecule?
Its value is 22%.

What about the “Population Membrane Permeable-Phenotype (%)” value [3] of the same molecule?
Its value is 4%.

And the “Population Mitochondria Different-Phenotype (%)” value [3]?
Its value is 91%.

What about the “Population Mitotic Cells (%)” value [3] of the same molecule?
The value was 46%.

And the “Population Normal (%)” value [3]?
The value was 77%.

What about the “Population Pyknosed Nuclei (%)” value [3] of the same molecule?
The value was 37%.

And the “Population Tubulin-Different-Phenotype (%)” value [3]?
The value was 79%.

What about the “Total Cell Count” value [3] of the same molecule?
The value was 163.

What about the “Population Apoptotic (%)” value [4] of the same molecule?
The value was 20%.

What about the “Population Fragmented Nuclei (%)” value [4] of the same molecule?
Its value is 6%.

And the “Population Healthy Nuclei (%)” value [4]?
Its value is 53%.

And the “Population Hoechst High Intensity Objects (%)” value [4]?
Its value is 5%.

And the “Population Membrane Permeable-Phenotype (%)” value [4]?
Its value is 10%.

And the “Population Mitochondria Different-Phenotype (%)” value [4]?
Its value is 48%.

What about the “Population Mitotic Cells (%)” value [4] of the same molecule?
The value was 79%.

And the “Population Normal (%)” value [4]?
Its value is 94%.

And the “Population Pyknosed Nuclei (%)” value [4]?
The value was 40%.

What about the “Population Tubulin-Different-Phenotype (%)” value [4] of the same molecule?
The value was 57%.

What about the “Total Cell Count” value [4] of the same molecule?
The value was 170.

And the “Population Apoptotic (%)” value [5]?
Its value is 37%.

What about the “Population Fragmented Nuclei (%)” value [5] of the same molecule?
Its value is 20%.

And the “Population Healthy Nuclei (%)” value [5]?
The value was 39%.

And the “Population Hoechst High Intensity Objects (%)” value [5]?
Its value is 20%.

And the “Population Membrane Permeable-Phenotype (%)” value [5]?
The value was 0%.

And the “Population Mitochondria Different-Phenotype (%)” value [5]?
Its value is 75%.

What about the “Population Mitotic Cells (%)” value [5] of the same molecule?
The value was 62%.

And the “Population Normal (%)” value [5]?
The value was 79%.

And the “Population Pyknosed Nuclei (%)” value [5]?
The value was 39%.

What about the “Population Tubulin-Different-Phenotype (%)” value [5] of the same molecule?
The value was 32%.

And the “Total Cell Count” value [5]?
Its value is 178.

What about the “Population Apoptotic (%)” value [6] of the same molecule?
The value was 15%.

What about the “Population Fragmented Nuclei (%)” value [6] of the same molecule?
The value was 4%.

What about the “Population Healthy Nuclei (%)” value [6] of the same molecule?
The value was 69%.

What about the “Population Hoechst High Intensity Objects (%)” value [6] of the same molecule?
Its value is 3%.

And the “Population Membrane Permeable-Phenotype (%)” value [6]?
The value was 8%.

And the “Population Mitochondria Different-Phenotype (%)” value [6]?
Its value is 13%.

And the “Population Mitotic Cells (%)” value [6]?
Its value is 84%.

What about the “Population Normal (%)” value [6] of the same molecule?
Its value is 96%.

What about the “Population Pyknosed Nuclei (%)” value [6] of the same molecule?
Its value is 25%.

What about the “Population Tubulin-Different-Phenotype (%)” value [6] of the same molecule?
The value was 25%.

What about the “Total Cell Count” value [6] of the same molecule?
Its value is 367.

And the “Population Apoptotic (%)” value [7]?
The value was 58%.

What about the “Population Fragmented Nuclei (%)” value [7] of the same molecule?
The value was 17%.

What about the “Population Healthy Nuclei (%)” value [7] of the same molecule?
The value was 32%.

And the “Population Hoechst High Intensity Objects (%)” value [7]?
Its value is 25%.

And the “Population Membrane Permeable-Phenotype (%)” value [7]?
The value was 0%.

And the “Population Mitochondria Different-Phenotype (%)” value [7]?
The value was 94%.

And the “Population Mitotic Cells (%)” value [7]?
Its value is 41%.

And the “Population Normal (%)” value [7]?
Its value is 74%.

And the “Population Pyknosed Nuclei (%)” value [7]?
The value was 50%.

And the “Population Tubulin-Different-Phenotype (%)” value [7]?
Its value is 69%.

And the “Total Cell Count” value [7]?
The value was 161.

And the “Population Apoptotic (%)” value [8]?
The value was 37%.

What about the “Population Fragmented Nuclei (%)” value [8] of the same molecule?
Its value is 9%.

And the “Population Healthy Nuclei (%)” value [8]?
Its value is 58%.

What about the “Population Hoechst High Intensity Objects (%)” value [8] of the same molecule?
The value was 2%.

What about the “Population Membrane Permeable-Phenotype (%)” value [8] of the same molecule?
Its value is 6%.

What about the “Population Mitochondria Different-Phenotype (%)” value [8] of the same molecule?
Its value is 71%.

And the “Population Mitotic Cells (%)” value [8]?
The value was 62%.

And the “Population Normal (%)” value [8]?
The value was 97%.

What about the “Population Pyknosed Nuclei (%)” value [8] of the same molecule?
Its value is 32%.

What about the “Population Tubulin-Different-Phenotype (%)” value [8] of the same molecule?
Its value is 61%.

And the “Total Cell Count” value [8]?
Its value is 169.

What about the “Population Apoptotic (%)” value [9] of the same molecule?
The value was 48%.

And the “Population Fragmented Nuclei (%)” value [9]?
Its value is 22%.

What about the “Population Healthy Nuclei (%)” value [9] of the same molecule?
The value was 37%.

What about the “Population Hoechst High Intensity Objects (%)” value [9] of the same molecule?
Its value is 21%.

And the “Population Membrane Permeable-Phenotype (%)” value [9]?
Its value is 0%.

And the “Population Mitochondria Different-Phenotype (%)” value [9]?
Its value is 32%.

What about the “Population Mitotic Cells (%)” value [9] of the same molecule?
Its value is 51%.

And the “Population Normal (%)” value [9]?
The value was 78%.

What about the “Population Pyknosed Nuclei (%)” value [9] of the same molecule?
The value was 40%.

And the “Population Tubulin-Different-Phenotype (%)” value [9]?
Its value is 28%.

What about the “Total Cell Count” value [9] of the same molecule?
Its value is 189.

And the “Population Apoptotic (%)” value [10]?
Its value is 17%.

And the “Population Fragmented Nuclei (%)” value [10]?
The value was 5%.

What about the “Population Healthy Nuclei (%)” value [10] of the same molecule?
The value was 84%.

And the “Population Hoechst High Intensity Objects (%)” value [10]?
Its value is 3%.

What about the “Population Membrane Permeable-Phenotype (%)” value [10] of the same molecule?
Its value is 4%.

And the “Population Mitochondria Different-Phenotype (%)” value [10]?
The value was 4%.

What about the “Population Mitotic Cells (%)” value [10] of the same molecule?
Its value is 82%.

What about the “Population Normal (%)” value [10] of the same molecule?
Its value is 96%.

What about the “Population Pyknosed Nuclei (%)” value [10] of the same molecule?
Its value is 10%.

And the “Population Tubulin-Different-Phenotype (%)” value [10]?
Its value is 25%.

And the “Total Cell Count” value [10]?
The value was 580.

What about the “Population Apoptotic (%)” value [11] of the same molecule?
Its value is 70%.

And the “Population Fragmented Nuclei (%)” value [11]?
Its value is 28%.

And the “Population Healthy Nuclei (%)” value [11]?
The value was 39%.

And the “Population Hoechst High Intensity Objects (%)” value [11]?
Its value is 19%.

And the “Population Membrane Permeable-Phenotype (%)” value [11]?
Its value is 8%.

And the “Population Mitochondria Different-Phenotype (%)” value [11]?
The value was 74%.

What about the “Population Mitotic Cells (%)” value [11] of the same molecule?
The value was 29%.

And the “Population Normal (%)” value [11]?
The value was 80%.

And the “Population Pyknosed Nuclei (%)” value [11]?
Its value is 32%.

What about the “Population Tubulin-Different-Phenotype (%)” value [11] of the same molecule?
The value was 62%.

And the “Total Cell Count” value [11]?
The value was 181.

What about the “Population Apoptotic (%)” value [12] of the same molecule?
Its value is 48%.

And the “Population Fragmented Nuclei (%)” value [12]?
The value was 8%.

What about the “Population Healthy Nuclei (%)” value [12] of the same molecule?
Its value is 63%.

What about the “Population Hoechst High Intensity Objects (%)” value [12] of the same molecule?
Its value is 2%.

What about the “Population Membrane Permeable-Phenotype (%)” value [12] of the same molecule?
The value was 5%.

What about the “Population Mitochondria Different-Phenotype (%)” value [12] of the same molecule?
Its value is 46%.

What about the “Population Mitotic Cells (%)” value [12] of the same molecule?
Its value is 51%.

What about the “Population Normal (%)” value [12] of the same molecule?
Its value is 97%.

And the “Population Pyknosed Nuclei (%)” value [12]?
Its value is 28%.

And the “Population Tubulin-Different-Phenotype (%)” value [12]?
Its value is 61%.

What about the “Total Cell Count” value [12] of the same molecule?
The value was 219.

— ChEMBL document CHEMBL4689842, “EUbOPEN Chemogenomics Library wave 1” (2021)
